From ChEMBL document CHEMBL1156821, “Transforming rhinacanthin analogues from potent anticancer agents into potent antimalarial agents” (J Med Chem, 2010)
The source made the active and inactive calls. No cut-off for these calls is given here.

Legend:
[1] = system: Vero; assay: Cytotoxicity against African green monkey Vero cells by MTT assay; assay type: cell-based; conditions: Chlorocebus sabaeus
[2] = system: Plasmodium falciparum; assay: Antimalarial activity against multidrug-resistant Plasmodium falciparum K1 infected in erythrocytes after 48 hrs by [3H]hypoxanthine incorporation assay; assay type: functional, organism-based
Outline: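 P. falciparum K1 (multidrug-resistant) was grown in RPMI 1640 with 20 mM HEPES, 32 mM NaHCO3, 10% […] human serum and 3% erythrocytes, at 37 C under 3% CO2. Early-ring cultures (1.5% erythrocytes, 1% parasitemia) were exposed to compound for 24 h at 0.1% final DMSO. [3H]hypoxanthine (0.5 μCi) was then added for a further 24 h, and incorporation was counted by scintillation. IC50 is the 50% growth reduction; values are the mean of six replicates; dihydroartemisinin was the reference.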

[3] = system: Saccharomyces cerevisiae; assay: Inhibition of Saccharomyces cerevisiae CK Cytochrome b-c1 complex assessed as DQH-induced reduction of cyt bc1 complex by redoxdifference spectra
[4] = Inhibition of Cytochrome b-c1 complex in Wistar rat liver microsomes assessed as decyclobiquinol-linked cytochrome c reduction by spectrophotometry; set-up: species or system Microsome
Outline: (§1)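 Steady-state decylubiquinol/cytochrome c reductase in yeast mitochondrial membranes (YPD-grown at 28 C) or male Wistar rat (125-170 g) liver microsomes. bc1 set to 5 nM; 50 mM K-phosphate pH 7.5, 2 mM EDTA, 10 mM KCN, 30 μM equine cytochrome c. Start: 50 μM decylubiquinol. ε550-542nm read at 21 C; no preincubation, DMSO ≤0.3%. IC50 from four-parameter sigmoidal fit, three separate assays.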

[5] = Inhibition of Cytochrome b-c1 complex in yeast mitochondrial membrane assessed as decyclobiquinol-linked cytochrome c reduction by spectrophotometry; assay type: cell membranes, Saccharomyces cerevisiae; outline: as §1
[6] = system: Saccharomyces cerevisiae; assay: Inhibition of electron transfer from Q(o) site to iron cluster of Saccharomyces cerevisiae CK Cytochrome b-c1 complex assessed as DQH-induced reduction of cyt bc1 complex by redoxdifference spectra
Outline: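 Purified yeast bc1 at 2 μM in 50 mM K-phosphate with 0.05% UM; inhibitors added at final 5 μM (test) or 40 μM (stigmatellin, antimycin A). Redox difference spectra recorded as decylubiquinol-reduced bc1-inhibitor complex minus protein-inhibitor complex.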

[7] = system: Plasmodium falciparum; assay: Inhibition of Cytochrome b-c1 complex in Plasmodium falciparum 3D7 cell free extracts assessed as decyclobiquinol-linked cytochrome c reduction by spectrophotometry
Outline: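 Cell-free extract of P. falciparum 3D7 was made by 20 s sonication on ice and adjusted to 0.1 mg protein/mL by Bradford assay. Steady-state decylubiquinol/cytochrome c reductase activity was read at ε550-542nm at 21 C in 50 mM potassium phosphate pH 7.5 with 2 mM EDTA, 10 mM KCN and 30 μM equine cytochrome c. Reactions were started with 50 μM decylubiquinol, compound added without preincubation, DMSO ≤0.3%. IC50 came from four-parameter sigmoidal fits of three separate assays.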

[8] = Therapeutic index, ratio of IC50 for African green monkey (Cercopithecus aethiops) Vero cells to IC50 for multidrug-resistant Plasmodium falciparum K1; assay type: cell-based; conditions: read-out: Ratio IC50
[9] = Inhibition of wild type Saccharomyces cerevisiae CK Cytochrome b-c1 complex by spectrophotometry
Outline: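 Purified bc1 from wild-type yeast strain CKWT grown in YPGal was diluted to 8 nM. Inhibitor was added before starting with 50 μM decylubiquinol; 550 nm read at room temperature. IC50 taken from a concentration series.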

[10] = Plasmodium falciparum, K1, read-out: IC50

SMILES	IC50 [1]	IC50 [2, 10]	further results
CCCCCCCCCC(=O)OCC(C)(C)CC1=C(O)C(=O)c2ccccc2C1=O	203000 nM	720 nM	–
CCC(=O)OCC(C)(C)CC1=C(O)C(=O)c2ccccc2C1=O	60100 nM	4100 nM	–
CCCCCCCCC(=O)OCC(C)(C)CC1=C(O)C(=O)c2ccccc2C1=O	150000 nM	500 nM	–
CCCCCCCC(=O)OCC1(CC2=C(O)C(=O)c3ccccc3C2=O)CCCCC1	–	2630 nM	–
CCCCCCCCCCCCCCCC(=O)OCC(C)(C)CC1=C(O)C(=O)c2ccccc2C1=O	4410 nM	30 nM	–
CCCCCCCCCCCC(=O)OCC(C)(C)CC1=C(O)C(=O)c2ccccc2C1=O	249000 nM	900 nM	–
CCCCCC[C@H]1C(=O)O[C@H](C)[C@H](NC(=O)c2cccc(NC=O)c2O)C(=O)O[C@@H](C)[C@@H]1OC(=O)CC(C)C	–	–	Activity [3]: Active
CCCC(=O)OCC(C)(C)CC1=C(O)C(=O)c2ccccc2C1=O	73200 nM	910 nM	–
CCCCCCCCCCCCCCCCCC(=O)OCC(C)(C)CC1=C(O)C(=O)c2ccccc2C1=O	15500 nM	133 nM	–
CCCCCCCC(=O)OCCCC1=C(O)C(=O)c2ccccc2C1=O	–	5150 nM	–
CCC(C)C(=O)OCC(C)(C)CC1=C(O)C(=O)c2ccccc2C1=O (centres undefined)	870 nM	220 nM	–
CCC(CC)C(=O)OCC(C)(C)CC1=C(O)C(=O)c2ccccc2C1=O	104000 nM	16600 nM	–
CC(=O)OCC(C)(C)CC1=C(O)C(=O)c2ccccc2C1=O	139000 nM	10900 nM	–
CCCCCCCC(=O)OCC(C)(C)CC1=C(O)C(=O)c2ccccc2C1=O	> 259000 nM	130 nM	IC50 [4]: 3000 nM; IC50 [5]: 16 nM; Activity [6]: Active; IC50 [7]: 5.4 nM; selectivity ratio [8]: > 1990; IC50 [9]: 840 nM
CCCCCCCCCCCCCC(=O)OCC(C)(C)CC1=C(O)C(=O)c2ccccc2C1=O	58400 nM	32 nM	IC50 [4]: 2500 nM; IC50 [5]: 79.6 nM; Activity [6]: Active; IC50 [7]: 8 nM; selectivity ratio [8]: 1830; IC50 [9]: 770 nM
CCCCCCC(=O)OCC(C)(C)CC1=C(O)C(=O)c2ccccc2C1=O	99300 nM	810 nM	–
CCCC(=O)OCCCC1=C(O)C(=O)c2ccccc2C1=O	–	–	IC50 [2]: Not Active
CC[C@H](C)C(=O)OCC(C)(C)CC1=C(O)C(=O)c2ccccc2C1=O	570 nM	110 nM	–
CCCCCCCCCCC(=O)OCC(C)(C)CC1=C(O)C(=O)c2ccccc2C1=O	> 233000 nM	700 nM	–
CCCCCCC(C)C(=O)OCC(C)(C)CC1=C(O)C(=O)c2ccccc2C1=O (centres undefined)	450 nM	110 nM	–
CCCCCC(=O)OCC(C)(C)CC1=C(O)C(=O)c2ccccc2C1=O	169000 nM	1120 nM	–
CC(C)C(=O)OCC(C)(C)CC1=C(O)C(=O)c2ccccc2C1=O	123000 nM	910 nM	–
CCC(C)CC(=O)OCC(C)(C)CC1=C(O)C(=O)c2ccccc2C1=O (centres undefined)	2300 nM	190 nM	–
CCCC(C)C(=O)OCC(C)(C)CC1=C(O)C(=O)c2ccccc2C1=O (centres undefined)	120 nM	120 nM	–
CCCCC(=O)OCC(C)(C)CC1=C(O)C(=O)c2ccccc2C1=O	7840 nM	580 nM	–
CC(=O)OCCCC1=C(O)C(=O)c2ccccc2C1=O	–	–	IC50 [2]: Not Active
C/C=C(C)/C=C/C=C/[C@H](OC)[C@@H](C)[C@@H](OC)[C@@H](C)CCc1oc2c(O)c(OC)cc(OC)c2c(=O)c1C [STIGMATELLIN]	–	–	Activity [6]: Active; IC50 [9]: 9.1 nM
C[C@H]1[C@@H](O)O[C@@H]2O[C@@]3(C)CC[C@H]4[C@H](C)CC[C@@H]1[C@@]24OO3 [ARTENIMOL]	–	3.5 nM	–
CC(C)CC(=O)OCC(C)(C)CC1=C(O)C(=O)c2ccccc2C1=O	550 nM	410 nM	–
